# Experimental data from ChEMBL document CHEMBL2157924, “Cyclobutane derivatives as novel nonpeptidic small molecule agonists of glucagon-like peptide-1 receptor” (J Med Chem, 2012).
# pEC50, pIC50: −log10 of the molar value. Activity calls are given as the source filed them. No cut-off for these calls is given here.
# Experiments:
# [1] = target: T1, Glucagon-like peptide 1 receptor (Rattus norvegicus) (UniProt P32301); assay: Inhibition of [125I]GLP1 (7-36) amide binding to rat GLP1R expressed in HEK293 cells relative to untreated control; type: cell-based; design: concentration or dose not given beside the values; settings: concentration not given here
# T1 sequence (whole entry): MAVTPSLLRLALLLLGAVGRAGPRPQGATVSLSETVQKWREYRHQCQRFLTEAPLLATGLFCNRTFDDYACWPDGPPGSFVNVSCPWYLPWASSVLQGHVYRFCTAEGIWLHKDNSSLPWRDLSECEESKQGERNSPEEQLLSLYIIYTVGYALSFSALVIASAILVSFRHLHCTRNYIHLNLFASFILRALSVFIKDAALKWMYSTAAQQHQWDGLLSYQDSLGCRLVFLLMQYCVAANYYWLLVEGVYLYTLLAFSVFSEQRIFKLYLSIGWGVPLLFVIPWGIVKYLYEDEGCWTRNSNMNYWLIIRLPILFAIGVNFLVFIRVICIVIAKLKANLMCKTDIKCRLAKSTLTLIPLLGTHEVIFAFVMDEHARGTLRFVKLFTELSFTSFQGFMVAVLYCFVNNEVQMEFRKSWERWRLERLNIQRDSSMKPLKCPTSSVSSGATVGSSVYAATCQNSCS
# Outline: (§1)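 Membranes (17 μg protein) from HEK293 cells stably expressing rat GLP-1R were preincubated 5 h at 4 °C with FlashBlue beads (150 μg). Then 40 pM [125I]GLP-1(7−36) amide or [125I]Exendin(9−39) was added with aprotinin 2 μg/mL, leupeptin 100 μM and test compound at varied concentrations. Incubated overnight at 4 °C, then bound radioactivity counted. Mean ± SEM of two independent experiments.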
# [2] = target: T1, Glucagon-like peptide 1 receptor (Rattus norvegicus); assay: Inhibition of [125I]Exendin (9-39) binding to rat GLP1R expressed in HEK293 cells; type: cell-based; design: concentration or dose not given beside the values; settings: concentration not given here; outline: as §1
# [3] = target: T1, Glucagon-like peptide 1 receptor (Rattus norvegicus); assay: Agonist activity at rat GLP1R expressed in HEK293 cells assessed as stimulation of cAMP levels incubated for 6 hrs by multiple response element/cAMP response element (MRE/CRE)-driven reporter gene assay relative to 10 nM GLP1; type: functional, cell-based
# Outline: (§2)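 Stable HEK293 line co-expressing rat GLP-1R (pCMV-Tag2B) and a luciferase reporter with 3× MRE plus 1× CRE, seeded at 40000 cells/well and cultured overnight. Compounds in DMSO or GLP-1(7−37) were added for 6 h, then cells were lysed and luciferase read (Steady-Glo). The 10 nM GLP-1 maximum was taken as 100%. Mean ± SEM of two independent experiments; some values come from a single run.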
# [4] = target: T2, Glucagon-like peptide 2 receptor (Homo sapiens) (UniProt O95838); assay: Agonist activity at human GLP2R expressed in HEK293 cells assessed as stimulation of cAMP levels incubated for 6 hrs by multiple response element/cAMP response element (MRE/CRE)-driven reporter gene assay; type: functional, cell-based
# T2 sequence (whole entry): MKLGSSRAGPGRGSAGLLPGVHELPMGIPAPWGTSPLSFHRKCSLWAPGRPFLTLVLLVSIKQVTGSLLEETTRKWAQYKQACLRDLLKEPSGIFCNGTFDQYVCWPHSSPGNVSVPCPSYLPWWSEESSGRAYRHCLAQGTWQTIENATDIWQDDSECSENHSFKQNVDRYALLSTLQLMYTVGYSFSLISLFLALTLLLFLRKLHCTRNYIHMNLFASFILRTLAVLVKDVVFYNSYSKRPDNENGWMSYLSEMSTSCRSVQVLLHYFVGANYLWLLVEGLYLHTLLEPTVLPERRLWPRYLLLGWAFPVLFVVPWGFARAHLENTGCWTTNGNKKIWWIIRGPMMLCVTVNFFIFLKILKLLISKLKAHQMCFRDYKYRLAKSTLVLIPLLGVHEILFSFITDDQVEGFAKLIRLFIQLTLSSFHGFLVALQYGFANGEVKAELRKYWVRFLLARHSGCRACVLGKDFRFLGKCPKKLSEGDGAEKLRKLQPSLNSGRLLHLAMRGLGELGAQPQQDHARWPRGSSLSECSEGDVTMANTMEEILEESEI
# Outline: (§3)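 HEK293 cells transiently cotransfected with human GLP-2 receptor or glucagon receptor expression vector plus a luciferase reporter carrying three copies of multiple response element and one cAMP response element. Luciferase activity at different compound concentrations was expressed relative to the respective native peptide (GLP-2 or glucagon, 100%). Mean ± SEM of triplicate experiments.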
# [5] = target: Glucagon receptor (Homo sapiens) (UniProt P47871); assay: Agonist activity at human glucagon receptor expressed in HEK293 cells assessed as stimulation of cAMP levels incubated for 6 hrs by multiple response element/cAMP response element (MRE/CRE)-driven reporter gene assay; type: functional, cell-based; outline: as §3
# Glucagon receptor (Homo sapiens), sequence (P47871 whole entry): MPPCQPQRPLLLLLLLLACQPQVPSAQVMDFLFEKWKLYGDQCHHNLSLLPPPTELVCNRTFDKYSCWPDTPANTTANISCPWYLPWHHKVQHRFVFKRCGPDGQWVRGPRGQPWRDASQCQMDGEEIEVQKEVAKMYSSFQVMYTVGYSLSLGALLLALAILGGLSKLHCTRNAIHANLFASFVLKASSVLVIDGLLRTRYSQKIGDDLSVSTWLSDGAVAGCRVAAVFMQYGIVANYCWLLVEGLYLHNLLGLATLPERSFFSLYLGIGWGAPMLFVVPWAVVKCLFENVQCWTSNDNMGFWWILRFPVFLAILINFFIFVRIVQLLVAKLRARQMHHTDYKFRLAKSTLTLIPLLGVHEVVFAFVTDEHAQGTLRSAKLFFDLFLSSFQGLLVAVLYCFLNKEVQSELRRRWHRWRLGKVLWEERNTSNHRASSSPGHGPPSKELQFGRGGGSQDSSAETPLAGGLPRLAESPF
# Mus musculus [6] = assay: Reduction of body weight in C57BL/6J mouse diet-induced obesity model at 3 mg, ip dosed 3 times per week for 28 days by chronic weight loss study; type: functional, organism-based
# Outline: (§4)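 Male C57BL/6J mice (8 weeks at start, 18−20 g) kept on high-fat diet (60% fat) for 12 weeks, then randomised by body weight to groups of n = 8−9. Dosed ip Monday/Wednesday/Friday for 28 days with 0, 0.3, 1 or 3 mg in 1% DMSO/20% PEG400/saline, pH 7.4. Body weight recorded daily; a standard-chow group (n = 8) served as reference.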
# [7] = target: T3, Glucagon-like peptide 1 receptor (Rattus norvegicus, UniProt P32301); assay: Inhibition of [125I]GLP1 (7-36) amide binding to rat GLP1R expressed in HEK293 cells; type: cell-based; outline: as §1
# T3 sequence (P32301 whole entry): T1 sequence (whole entry)
# [8] = target: T3, Glucagon-like peptide 1 receptor; assay: Agonist activity at rat GLP1R expressed in HEK293 cells assessed as stimulation of cAMP levels incubated for 6 hrs by multiple response element/cAMP response element (MRE/CRE)-driven reporter gene assay; type: functional, cell-based; outline: as §2
# Mus musculus [9] = assay: Inhibition of acute food intake in intraperitoneally dosed C57BL/6J mouse measured 6 hrs post dose; type: functional, organism-based
# Outline: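 Male C57BL/6J mice (6 weeks, 18−20 g) fasted overnight and given a single ip dose of 0.1, 0.3, 1 or 3 mg or vehicle (1% DMSO, 20% PEG400 in saline). Mice housed singly with a preweighed food pellet, reweighed every 15 or 30 min for 6 h to give cumulative intake. n ≥ 6 per group; mean ± SEM.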
# Mus musculus [10] = assay: Reduction of body weight in C57BL/6J mouse diet-induced obesity model dosed intraperitoneally 3 times per week for 28 days by chronic weight loss study; type: functional, organism-based; outline: as §4
Compound,inhibition [1] [%],inhibition [2] [%],Efficacy [3] [%],Activity [4],Activity [5],Activity (Mus musculus [6]),pIC50 [7],pEC50 [8],inhibition (Mus musculus [9]),Activity (Mus musculus [10])
COc1cc([C@H]2[C@](NC(=O)c3ccc(NC(=O)OC(C)(C)C)cc3)(C(=O)O)[C@@H](c3ccc(OC(=O)c4cccs4)c(OC)c3)[C@]2(NC(=O)c2ccc(NC(=O)OC(C)(C)C)cc2)C(=O)O)ccc1OC(=O)c1cccs1 (stereo in doubt; 3),87.2,63.1,96.7,inactive,inactive,Active,,,,
COc1cc([C@H]2[C@](NC(=O)c3ccc(NC(=O)C(C)C)cc3)(C(=O)O)[C@@H](c3ccc(OC(=O)c4cccs4)c(OC)c3)[C@]2(NC(=O)c2ccc(NC(=O)C(C)C)cc2)C(=O)O)ccc1OC(=O)c1cccs1,58.2,49.7,73.6,,,,6.52,6.69,Active,Dose-dependent effect
GLUCAGON,,,,,Active,,,,,
